The source made the active and inactive calls. No cut-off for these calls is given here.
Assays:
Assay type in all cases: functional
[1] = Antioxidant activity assessed as inhibition of ROS-induced linoleic acid peroxidation at 1 mM after 15 mins at 100 degC by modified TBARS assay relative to control
In short: (§1)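 Linoleic acid (1.5% in ethanol) diluted with twofold 200 mM PBS, pH 7.4, then incubated with 2.5 mM FeSO4 (0.2 mL) and test sample at 37 °C for 30 min. The reaction was stopped with 10% TCA and 0.67% TBA, then boiled 15 min. The MDA–TBA adduct in the supernatant was read at 532 nm. % inhibition = [(A−A1)/A]×100 versus control absorbance.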

[2] = Antioxidant activity assessed as inhibition of ROS-induced linoleic acid peroxidation at 2 mM after 15 mins at 100 degC by modified TBARS assay relative to control; in short: as §1
[3] = Neuroprotective effect against H202-induced Sprague-Dawley rat cortical neuron injury assessed as cell viability up to 1 mM treated 30 mins before H202 challenge measured after 24 hrs by MTT assay; settings: Cortical neurone
In short: (§2)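 Cortices from 1–3-day-old Sprague–Dawley rats were digested with 0.25% […] at 37 °C, and cells were plated at 9×10^4/well in DMEM/10% FBS for 24 h plus 12 h. Drugs were added 30 min before 0.5 mM H2O2, then incubated 24 h at 37 °C, 5% CO2. Viability was measured by MTT 4 h, DMSO solubilization, A570, as % of untreated/saline control. Means ± SEM of three independent experiments.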

Platelet = assay: Inhibition of ADP-induced New Zealand rabbit platelet aggregation at 2 mM treated for 1 min prior to ADP challenge by turbidimetric method relative to control; settings: Oryctolagus cuniculus
In short: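 New Zealand rabbit blood was anticoagulated with 3.8% citrate (9:1), and PRP was taken by centrifugation. PRP was pre-warmed at 37 °C for 1 min, then drug was added to 2 mM final. After 1 min of stirring, ADP (10 µM) was added and the reaction ran 4 min. Maximum change in light transmission was recorded turbidimetrically and expressed as % of drug-free control.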

Rattus norvegicus [4] = assay: Neuroprotective effect against middle cerebral artery occlusion-induced focal cerebral ischemia in Sprague-Dawley rat assessed as reduction in infarct area at 65 mg/kg, ip administered 1 hr after MCA occlusion measured after 24 hrs of reperfusion by TTC staining relative to control; design: scale not given: the % may be the effect or the level left; settings: route intraperitoneal
In short: (§3)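 Female Sprague-Dawley rats (210–240 g) under chloral hydrate (400 mg/kg ip) underwent 2 h transient proximal MCA occlusion by intraluminal suture, then reperfusion. Drug or saline was given ip 1 h after occlusion. After 24 h of reperfusion, 2-mm brain slices were stained with 0.5% TTC for 30 min at 37 °C. Infarct area was expressed as % of total section area. Single-tail Student's t-test versus control.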

[5] = Neuroprotective effect against H202-induced Sprague-Dawley rat cortical neuron injury assessed as cell viability at 1 to 1000 uM treated 30 mins before H202 challenge measured after 24 hrs by MTT assay; settings: Cortical neurone; in short: as §2
[6] = Neuroprotective effect against H202-induced Sprague-Dawley rat cortical neuron injury assessed as cell viability at 1 mM treated 30 mins before H202 challenge measured after 24 hrs by MTT assay relative to control; settings: Cortical neurone; in short: as §2
Rattus norvegicus [7] = assay: Antithrombotic activity in Sprague-Dawley rat venous thrombus model assessed as inhibition of thrombus formation at 3.25 mg/kg, iv administered 2 hrs after ligation measured after 24 hrs relative to control
Rattus norvegicus [8] = assay: Neuroprotective effect against middle cerebral artery occlusion-induced focal cerebral ischemia in Sprague-Dawley rat assessed as reduction in infarct area at 80 mg/kg, ip administered 1 hr after MCA occlusion measured after 24 hrs of reperfusion by TTC staining relative to control; design: scale not given: the % may be the effect or the level left; settings: route intraperitoneal; in short: as §3
[9] = Neuroprotective effect against H202-induced Sprague-Dawley rat cortical neuron injury assessed as cell viability at 100 uM treated 30 mins before H202 challenge measured after 24 hrs by MTT assay; settings: Cortical neurone; in short: as §2
Rattus norvegicus [10] = assay: Neuroprotective effect against middle cerebral artery occlusion-induced focal cerebral ischemia in Sprague-Dawley rat assessed as reduction in infarct area at 62 mg/kg, ip administered 1 hr after MCA occlusion measured after 24 hrs of reperfusion by TTC staining relative to control; design: scale not given: the % may be the effect or the level left; settings: route intraperitoneal; in short: as §3
Rattus norvegicus [11] = assay: Antithrombotic activity in Sprague-Dawley rat venous thrombus model assessed as inhibition of thrombus formation at 2 mg/kg, iv administered 2 hrs after ligation measured after 24 hrs relative to control
Rattus norvegicus [12] = assay: Antithrombotic activity in rat venous thrombosis model assessed as inhibition of thrombus formation at 1.2 mg/kg
Rattus norvegicus [13] = assay: Neuroprotective effect against middle cerebral artery occlusion-induced focal cerebral ischemia in Sprague-Dawley rat assessed as reduction in infarct area at 50 mg/kg, ip administered 1 hr after MCA occlusion measured after 24 hrs of reperfusion by TTC staining relative to control; design: scale not given: the % may be the effect or the level left; settings: route intraperitoneal; in short: as §3

With `CC(C)(C)/[N+]([O-])=C/c1ccccc1` the inhibition [1] was 15.8%, the inhibition [2] was 25.1% and the Activity [3] was “inactive”. For the same compound, the inhibition at 2000 µM (Platelet) was 33.9% and the Activity (Rattus norvegicus [4]) was 31.1%.

For `Cc1nc(C)c(/C=[N+](\[O-])C(C)(C)C)nc1C`, the inhibition [1] was 13.7%, the inhibition [2] was 40% and the Activity [5] was “Active”. The Activity [6] was 96%, the inhibition at 2000 µM (Platelet) was 30% and the inhibition in vivo at 3.25 mg/kg (Rattus norvegicus [7]) was 57.6%. The Activity (Rattus norvegicus [8]) was 56.3%.

Compound `O=C1O[C@H]([C@@H](O)CO)C(O)=C1O` has an inhibition [1] of 43.3% and an inhibition [2] of 53.2%.

For `CC(=O)Oc1ccccc1C(=O)O` [ASPIRIN], the inhibition at 2000 µM (Platelet) was 24.8%.

`CC1=NN(c2ccccc2)C(=O)C1` [EDARAVONE] gave an inhibition [1] of 37.9%, an inhibition [2] of 43.7% and an Activity [6] of 82%. For the same compound, the Activity [9] was “Active”, the inhibition at 2000 µM (Platelet) was 32.4% and the Activity (Rattus norvegicus [10]) was 52.5%.

In the case of `Cc1nc(C)c(C)nc1C` [LIGUSTRAZINE], the inhibition [1] is reported as 6.6%, the inhibition [2] is reported as 9% and the Activity [3] is reported as “inactive”. The inhibition at 2000 µM (Platelet) was 36.2%, the inhibition in vivo at 2 mg/kg (Rattus norvegicus [11]) was 71.2% and the inhibition in vivo at 1.2 mg/kg (Rattus norvegicus [12]) was 50%. It also gave an Activity (Rattus norvegicus [13]) of 46.3%.

From ChEMBL document CHEMBL1141722, “Antioxidative and thrombolytic TMP nitrone for treatment of ischemic stroke” (2008)
